In publication PMC7983942 (Clinical Pharmacology and Therapeutics, 2020):
Changes are numbered by the printed parent chain.

Columns and labels:
Assay type in all cases: in vitro ADME
OATP1B1*1A = molecular target: T1, OATP1B1*1A (Homo sapiens, UniProt Q9Y6L6); assay: Uptake into transporter-transfected vs wild-type HEK293 cells
T1 sequence (Q9Y6L6 1-691): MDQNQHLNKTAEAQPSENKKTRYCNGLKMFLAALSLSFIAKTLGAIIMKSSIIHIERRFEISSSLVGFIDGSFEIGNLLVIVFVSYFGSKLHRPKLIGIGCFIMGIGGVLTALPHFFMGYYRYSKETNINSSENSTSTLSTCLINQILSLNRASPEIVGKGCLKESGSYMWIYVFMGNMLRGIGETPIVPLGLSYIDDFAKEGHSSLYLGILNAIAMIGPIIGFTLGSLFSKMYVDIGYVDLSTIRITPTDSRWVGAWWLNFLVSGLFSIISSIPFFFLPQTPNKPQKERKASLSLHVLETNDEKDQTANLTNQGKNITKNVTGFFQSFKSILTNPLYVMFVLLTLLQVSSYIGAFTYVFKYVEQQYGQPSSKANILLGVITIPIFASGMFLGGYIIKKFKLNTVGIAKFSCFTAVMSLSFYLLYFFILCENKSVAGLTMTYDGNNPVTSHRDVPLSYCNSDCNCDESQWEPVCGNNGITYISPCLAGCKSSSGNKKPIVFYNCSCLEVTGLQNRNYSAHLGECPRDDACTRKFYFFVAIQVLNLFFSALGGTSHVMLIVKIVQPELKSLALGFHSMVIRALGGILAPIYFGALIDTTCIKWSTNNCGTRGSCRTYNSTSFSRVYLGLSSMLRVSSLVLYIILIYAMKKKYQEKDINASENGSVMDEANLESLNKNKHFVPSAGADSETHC
Summary of the method: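 HEK293 cells stably transfected with OATP1B1*1A, OATP1B3 or OATP2B1, plus wild-type cells, were seeded on poly-D-lysine plates. Culture was 48 h at 37°C in DMEM with 10% FBS, pyruvate, nonessential amino acids and GlutaMAX. Test compound was 1 µM for 2 min; rosuvastatin probe was 1 µM over 2–4 min. Cells were washed four times in ice-cold buffer and lysed in methanol with internal standard. Readouts were uptake ratio versus wild-type and glucuronide/probe ratio of ratios; mean ± SD, n=3 in one experiment.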

OATP1B1*5 = molecular target: T2, OATP1B1*5 (Homo sapiens, UniProt Q9Y6L6, V174A); assay: Uptake into OATP1B1 variant-transfected vs wild-type HEK293 cells; conditions: for Uptake ratio (vs. wild‐type HEK293 cells): 2 minutes
T2 sequence (Q9Y6L6 1-691 V174A): T1 sequence (Q9Y6L6 1-691) with V174A
Summary of the method: (§1)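 HEK293 cells stably expressing an OATP1B1 variant, alongside wild-type HEK293, were seeded at 0.5–1.2 × 10⁵ cells/well on poly-D-lysine plates. They grew 48 h at 37°C and 5% CO₂ in DMEM with 10% FBS, 1% pyruvate, nonessential amino acids and GlutaMAX. Substrate was 1 µM (0.5 µM where footnoted) for 2 min, then four ice-cold buffer washes and methanol lysis with internal standard. Uptake ratio (transfected/wild-type) is expressed as % of OATP1B1*14 in the same experiment; n=3 determinations.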

OATP1B1*15 = molecular target: T3, OATP1B1*15 (Homo sapiens, UniProt Q9Y6L6, N130D/V174A); assay: as above; conditions: for Uptake ratio (vs. wild‐type HEK293 cells): 2 minutes
T3 sequence (Q9Y6L6 1-691 N130D/V174A): T1 sequence (Q9Y6L6 1-691) with N130D, V174A
Summary of the method: as §1

[1] = experiment 1, substrate concentration 0.5 µM

CC(C)c1nc(N(C)S(C)(=O)=O)nc(-c2ccc(F)cc2)c1/C=C/[C@@H](O)C[C@@H](O)CC(=O)O [Rosuvastatin]
Uptake ratio (vs. wild‐type HEK293 cells) (OATP1B1*1A; experiment 3, substrate 1 µM, 2 minutes): 51 ± 1.4
Uptake ratio (vs. wild‐type HEK293 cells), probe (OATP1B1*1A; rosuvastatin 1 µM, two to four minutes): 51.3 ± 1.4
Uptake ratio as percentage of OATP1B1*14 in the same experiment (OATP1B1*5; [1]): 16%
Uptake ratio (vs. wild‐type HEK293 cells) (OATP1B1*5; [1]): 2.4 ± 0.4
Uptake ratio as percentage of OATP1B1*14 in the same experiment (OATP1B1*5; experiment 2, substrate 1 µM): 15%
Uptake ratio (vs. wild‐type HEK293 cells) (OATP1B1*5; experiment 2, substrate 1 µM): 5.9 ± 0.5
Uptake ratio as percentage of OATP1B1*14 in the same experiment (OATP1B1*15; [1]): 15%
Uptake ratio (vs. wild‐type HEK293 cells) (OATP1B1*15; [1]): 2.3 ± 0.2
Uptake ratio as percentage of OATP1B1*14 in the same experiment (OATP1B1*15; experiment 2, substrate 1 µM): 13%
Uptake ratio (vs. wild‐type HEK293 cells) (OATP1B1*15; experiment 2, substrate 1 µM): 5.0 ± 0.2
